PfGluPho inh: PfG6PD enzyme inhibitors, primary screen, biochemical, fluorescence intensity, uHTS. glucose-6-phosphate dehydrogenase-6-phosphogluconolactonase (Plasmodium falciparum 3D7). PfGluPho enzyme, NADPH resazurin-diaphorase fluorescence. inhibition, % at 20 µM. 350,000 tested, 0.78% active. AID 504690, 2011;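 active = inhibition reaching at least a set limit at 20 µM in the primary screen, cut at about 59% in these data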;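 also: 0% = DMSO wells with substrate and 100% = DMSO wells lacking glucose-6-phosphate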
CCR6 antag: CCR6 receptor antagonists, primary screen, cell-based, CHO-K1, luminescence, beta-arrestin, uHTS. AID 493098, 2011. inhibition, % at 20 µM. CHO-K1 CCR6 PathHunter beta-arrestin, CCL20-stimulated. 340,000 tested, 0.49% active. C-C chemokine receptor type 6 (Homo sapiens), P51684;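 active = compounds whose inhibition of the agonist-driven luminescence signal at 20 µM reaches about 50%, limit read from the data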;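 also: cells stimulated with CCL20 at 14 nM final; plate controls were DMSO with CCL20 for no effect and DMSO without agonist for full effect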
Target sequence (P51684 whole entry, looked up): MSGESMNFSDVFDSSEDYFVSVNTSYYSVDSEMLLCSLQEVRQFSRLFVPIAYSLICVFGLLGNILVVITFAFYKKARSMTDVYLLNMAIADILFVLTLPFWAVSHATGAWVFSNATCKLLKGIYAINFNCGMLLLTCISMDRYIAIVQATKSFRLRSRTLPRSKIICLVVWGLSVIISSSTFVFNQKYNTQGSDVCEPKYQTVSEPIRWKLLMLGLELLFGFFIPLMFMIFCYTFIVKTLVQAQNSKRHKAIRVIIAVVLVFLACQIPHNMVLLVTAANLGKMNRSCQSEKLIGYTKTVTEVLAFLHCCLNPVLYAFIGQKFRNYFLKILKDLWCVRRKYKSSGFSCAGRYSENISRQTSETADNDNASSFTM
CXCR6 block: CXCR6 receptor inhibitors, primary screen, cell-based, beta-arrestin, luminescence, CHO-K1 PathHunter, 1536-well. C-X-C chemokine receptor type 6 (Homo sapiens), O00574. inhibition, % at 20 µM. 360,000 tested, 0.36% active. AID 602244, 2012; in the data active = inhibition above about 34%, passing the limit was not always enough;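 also: antagonist mode with CXCL16 agonist at 10 nM final; 0% = 10 nM CXCL16 with DMSO and 100% = unstimulated wells without agonist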
Target sequence (O00574 whole entry, looked up): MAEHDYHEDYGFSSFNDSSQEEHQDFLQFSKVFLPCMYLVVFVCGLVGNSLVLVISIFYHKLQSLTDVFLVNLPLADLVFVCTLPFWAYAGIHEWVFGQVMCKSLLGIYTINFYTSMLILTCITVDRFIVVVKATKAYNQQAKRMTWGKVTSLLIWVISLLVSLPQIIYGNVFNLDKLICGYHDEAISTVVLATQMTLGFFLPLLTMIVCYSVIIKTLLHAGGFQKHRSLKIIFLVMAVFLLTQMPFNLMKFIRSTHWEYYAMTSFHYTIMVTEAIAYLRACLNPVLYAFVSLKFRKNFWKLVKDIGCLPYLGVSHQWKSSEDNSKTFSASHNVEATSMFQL
Beta2AR agonist: beta2AR agonists driving receptor internalization, primary screen, cell-based, FAP fluorogen, flow cytometry; Beta-2 adrenergic receptor (Homo sapiens), P07550; Am2.2-beta2AR cells; response, % (concentration not given with the values); 340,000 tested, 0.43% active; AID 504454, 2011;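 active = response above a set limit, near 3 SD of response in nonfluorescent compounds, cut at about 42% in these data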
APJ agonist: agonists of human apelin receptor APJ, primary screen, CHO-K1 cells, PathHunter beta-arrestin, luminescence | 0% DMSO wells, 100% apelin | activation, % at 20 µM | 330,000 tested, 0.11% active | P35414 | AID 2520, 2010;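 active = activation more than six SD over the plate average, tested at 20 µM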;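 also: 0% = DMSO alone and 100% = apelin-13 at 10 nM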
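Assay system – PathHunter CHO-K1 APJ (AGTRL-1) beta-arrestin reporter cells · Compound – one dose, 20 µM compound, 1% DMSO · Timing – compound 90 min 25 °C, reagent 1 h · Measured by – luminescence from split beta-galactosidase complementation, Galacton Star/Emerald II substrate · Measure – beta-arrestin recruitment to APJ as agonist activity, luminescent signal · Benchmarks – DMSO vs Apelin-13 10 nM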
APJ antagonist: antagonists of human apelin receptor APJ, primary screen, CHO-K1 cells, beta-arrestin complementation, luminescence; inhibition, % at 20 µM; AID 2521, 2010; P35414; 330,000 tested, 0.32% active;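 active = inhibition above about 40% at 20 µM, limit read from the data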;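 also: cells challenged with 10 nM apelin-13 agonist together with compound; plate controls were apelin-13 plus DMSO wells for no effect and DMSO wells lacking apelin-13 for full effect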
Numbers without * were called inactive; / = no result given. Shown are actives, neighbours in structure and some others; about 1.7% of the full set was active somewhere.

SMILES | PfGluPho inh | CCR6 antag | CXCR6 block | Beta2AR agonist | APJ agonist | APJ antagonist
O=C(Nc1ccc(Cl)c(Cl)c1)c1ccc2c(c1)OCO2 | 42.9 | -6.1 | -12.5 | -10.8 | -2.8 | -15.9
COc1ccc2ccccc2c1C=NN1CCCCC1 | 5.2 | / | -1.0 | / | / | /
O=C1OCCC1Sc1nnc(-c2cccnc2)n1-c1ccccc1F (stereo unspecified) | -0.2 | 4.6 | 1.6 | -5.9 | -1.6 | 3.7
O=C(Nc1ccccc1N1CCCC1)c1ccc(Br)o1 | -10.6 | 19.3 | -1.3 | -13.0 | -0.5 | 37.6
C=CC#CC[N+]1(CC#Cc2ccccc2)CCOCC1 | 71.7* | 11.6 | 1.9 | 72.0* | / | /
O=C(Nc1cc(C(F)(F)F)ccc1-n1cncn1)c1cn2ccccc2n1 | 31.6 | -6.8 | -14.2 | -17.2 | 8.6 | 1.4
Cc1cc(C)c2c(CN(Cc3ccccc3)Cc3ccccc3)cc(=O)oc2c1 | / | / | 6.8 | / | / | /
C#CCOCCOCCOCCNc1nc(OC)nc(N2CCN(C(=O)[C@H](CCC(=O)O)n3cc(C(N)CO)nn3)CC2)n1 (stereo partly specified) | 5.0 | -1.8 | 1.8 | 3.9 | -0.6 | -3.4
Cc1nn(-c2ccccc2)c(C)c1/C=N/NC(=O)c1cc(-c2ccccc2)n[nH]1 | 11.9 | 14.0 | 11.6 | 68.2* | 4.9 | -9.8
CN(C)S(=O)(=O)c1cc([N+](=O)[O-])ccc1N1CCCCCC1 | 8.1 | 10.2 | 4.4 | 40.0 | -4.7 | -0.9
Cc1cccc(C(=O)Nc2nnc(S(=O)(=O)N(C)Cc3ccco3)s2)c1 | 95.4* | 2.6 | 3.6 | -2.1 | -0.8 | 18.3
C[C@@H]1COC(=O)CCC/C=C\C[C@@H](CC(=O)N(CCO)Cc2ccccc2)C(=O)N1 | 1.6 | 10.3 | 0.6 | -0.6 | -4.0 | 3.5
CCC1=C/C(=C/c2sc3ccccc3[n+]2CC)CC(C)(C)C1 | 60.6* | 19.2 | / | 1.3 | -2.7 | 6.3
COc1ccccc1NS(=O)(=O)c1cccc(NC(=O)c2ccc3ccccc3n2)c1 | 2.6 | 4.0 | -17.7 | 13.2 | -1.6 | 0.9
O=c1oc2ccccc2c(Cl)c1CN1CCCCC1 | -5.5 | 92.3* | 96.5* | 1.1 | -7.6 | 86.5*
O=C(Nc1ccc2c(c1)OCCO2)c1cc2sccc2n1Cc1ccccc1 | 39.1 | 9.7 | -6.7 | 38.5 | 2.5 | -16.1
Cc1onc(-c2ccccc2)c1C(=O)NCc1ccco1 | -5.0 | -11.3 | 9.1 | 0.5 | -3.6 | -4.7
COc1cc(/C=C/c2cccc[n+]2C)ccc1OCC(=O)Nc1ccccc1C | -1.2 | -6.7 | -7.1 | 4.4 | 0.6 | 22.1
O=C1/C(=C\c2ccc(O)cc2)SC(=S)N1/N=C/c1ccc(O)cc1 | -3.3 | 66.2* | 47.1* | -45.2 | -7.1 | 30.0
COc1ccc([N+](=O)[O-])c(S(=O)(=O)c2ccc(Cl)cc2)n1 | 10.0 | 75.2* | 67.9* | 41.4 | -3.1 | 16.4
CC(=O)Nc1cccc(C(=O)/C=C/c2ccc(F)cc2)c1 | 13.9 | 18.1 | 9.7 | 54.2* | 0.1 | 13.3
Cc1nc2ccc(C(=O)N/N=C/c3ccccc3O)cc2[nH]1 | -10.5 | 1.0 | -4.9 | -11.5 | -1.2 | -43.2
Cc1nc2ccc(C(=O)N/N=C/c3cc([N+](=O)[O-])ccc3O)cc2[nH]1 | -12.6 | 59.2* | 9.6 | 5.7 | -3.0 | 20.4
CC(=O)c1c[nH]c(C(=O)NCc2ccccc2Cl)c1 | -11.0 | 11.5 | -5.9 | -0.9 | -2.5 | 0.3
NC(N)=N/N=C(\N=Nc1ccccc1)c1ccc(Cl)cc1 | 10.5 | 63.4* | 11.9 | 16.4 | / | /
SMILES | PfGluPho inh | CCR6 antag | CXCR6 block | Beta2AR agonist | APJ agonist | APJ antagonist
O=C(OCn1ncc(Cl)c(Cl)c1=O)c1cccc(C(F)(F)F)c1 | 4.1 | 58.9* | 49.6* | 41.7 | -1.1 | 37.6
COc1ccc(S(=O)(=O)N(C)C[C@H]2OCc3cn(nn3)CCCC(=O)N([C@H](C)CO)C[C@@H]2C)cc1 | -1.9 | / | -4.2 | / | / | /
CN(C)S(=O)(=O)c1ccc(Cl)c(C(=O)OCC(=O)NNC(=O)c2cccs2)c1 | -3.8 | 8.1 | -3.9 | 2.9 | -1.1 | -4.2
Cc1nn(-c2ccccc2)c(Cl)c1/C=N/NC(=O)c1cccnc1 | -20.9 | 10.0 | -5.1 | 50.0* | -1.5 | 11.6
O=[N+]([O-])c1ccc(O)c(/C=N/Nc2nn[nH]n2)c1 | -3.3 | / | 44.0* | 3.6 | -3.5 | 14.1
Cc1ccc(COc2ccc(CNCCCN3CCCCCC3=O)cc2)cc1 | 2.6 | 7.7 | 4.8 | 0.0 | -3.0 | -8.7
CC(=O)Nc1ccc(S(=O)(=O)Nc2nc3ccccc3nc2Nc2ccc(N)cc2)cc1 | -5.9 | 20.8 | 11.3 | 3.9 | -3.3 | 3.3
CNc1cccccc1=S | 65.3* | 11.3 | 5.1 | 6.4 | 0.6 | -12.6
Cc1ccc2cc(CCNS(=O)(=O)c3ccc(Br)cc3)c(=O)[nH]c2c1C | -23.2 | -8.9 | -9.1 | 54.9* | -1.1 | -2.4
Cc1ccc(C)c2sc(NC(=O)c3nc4ccccc4s3)nc12 | -4.4 | 50.6* | 38.3 | -7.7 | -3.3 | 16.1
Cc1nn(-c2ccccn2)c2c1C(c1ccccc1Cl)C1=C(N2)c2ccccc2C1=O (stereo unspecified) | -13.8 | 78.8* | 25.9 | 24.7 | -2.4 | 19.0
CCOC(=O)CC(NCc1ccc(OC)c(OCC)c1)c1ccc(C)cc1 (stereo unspecified) | -3.2 | 10.9 | -3.3 | -4.0 | -1.8 | -3.9
COCOc1cccc(CN2CCC2(C)C(=O)Nc2ccc(C)c(O)c2)c1 (stereo unspecified) | / | / | -8.0 | / | / | /
CC1CCCCC1NC(=S)NC(=O)c1sc2ccccc2c1Cl (stereo unspecified) | -0.3 | 14.7 | 6.9 | 2.2 | -1.0 | 1.3
O=C(CCC(=O)Nc1ccc(F)cc1)N/N=C/c1cc([N+](=O)[O-])ccc1O | -8.0 | 62.4* | 11.0 | 6.5 | -9.1 | 20.6
O=C(NC(=S)N(CCCCO)C1CCCCC1)c1sc2ccccc2c1Cl | 19.8 | 66.7* | 18.3 | -1.1 | -4.9 | 31.2
CCCCN1CC(C)(C)Oc2cccc(F)c2S1(=O)=O | 2.1 | -2.2 | 0.4 | -7.2 | / | /
COc1ccc([N+](=O)[O-])c(S(=O)(=O)c2ccccc2)n1 | 15.8 | 65.2* | 59.2* | 51.5* | -5.5 | 34.3
Cc1nc(NN)c2c3c(sc2n1)COC(C)(C)C3 | 22.1 | -4.7 | -3.7 | -2.7 | 1.6 | -2.4
CC(C)(C)c1cc(C(=O)NCC(=O)OCC(=O)c2cccc([N+](=O)[O-])c2)cc(C(C)(C)C)c1 | -11.4 | 57.4* | 33.5 | 5.7 | -7.7 | 35.0
CC(C)CC(=O)/C=C/n1c(=S)oc2ccccc21 | 12.9 | 24.8 | 11.2 | 48.7* | / | /
